Article PMC6847114 (Nucleic Acids Research, 2019)

Columns and labels:
HeLa cells = type: cell-based; conditions: Ru 100 μM + HCPs 300 μM; for Nuclear uptake of [Ru(bpy)2(dppz)]^2+ in full medium: full medium containing serum, CLSM
[1] = ref [52]; cited from earlier work
[2] = n-Octanol/aqueous partitioning; type: physicochemical; conditions: n-octanol / Tris–HCl buffer 10 mM pH 7.4, Ru 100 μM
Summary of the method: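 Shake-flask partitioning of the Ru complex between n-octanol and aqueous Tris–HCl (10 mM, pH 7.4), run with or without highly chlorinated phenols (penta-, tetra- or trichlorophenols) at different Ru:phenol ratios. The complex was quantified in each phase by UV-vis absorbance. Ion-pair lipophilicity is reported as n-octanol-phase absorption intensity at Ru/phenol 1:10, multiplied by 10.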

[3] = ref [53],[54]; cited from earlier work

| Compound | Nuclear uptake of [Ru(bpy)2(dppz)]^2+ in full medium (HeLa cells) | Cellular and nuclear uptake of [Ru(bpy)2(dppz)]^2+ by luminescence (HeLa cells; serum-free medium, flow cytometry and CLSM) | log Kow [1] | Lipophilicity of the ion-pairing complex formed with [Ru(bpy)2(dppz)]Cl2 [2] | pKa [3] |
| --- | --- | --- | --- | --- | --- |
| Oc1cc(Cl)c(Cl)c(Cl)c1Cl [2,3,4,5-TeCP, 2,3,4,5-tetrachlorophenol] | facilitated | most effective | 4.95 | least hydrophobic | 5.64 |
| Oc1c(Cl)c(Cl)c(Cl)c(Cl)c1Cl [PCP, pentachlorophenol] | facilitated |  | 5.01 | most lipophilic |  |
